PLC-gamma1 inh: PLC-gamma1 (human) inhibition, primary screen. 370,000 tested, 0.84% active. P19174. AID 720700. purified PLC-gamma1, fluorogenic substrate, fluorescence. inhibition, % at 12.2 µM; in the data active = inhibition above about 9.5%
PLCb3 inh: blocks human PLC-beta3 enzyme activity; Q01970; Purified PLC-beta3, fluorogenic substrate, fluorescence; inhibition, % at 12.2 µM; 370,000 tested, 0.18% active; AID 720704; in the data active = inhibition above about 11%
DDE Tn6 FP inh: disrupts Tn6 cyclic peptide binding to fibrin D-Dimer-E complex. P02675. Fibrin DD(E) TRITC-Tn6 fluorescence polarization displacement. inhibition, % at 8.3 µM. 370,000 tested, 0.21% active;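 active = inhibition above a per-campaign cutoff: mean of compounds within control limits plus 3 SD, cut at about 15% in these data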
DDE Tn7 FP inh: DD(E)-Tn7 binding inhibition, primary FP screen; P02675; FP displacement of FITC-Tn7 peptide from fibrin DD(E); 0% = median of compound wells per plate; inhibition, % at 8.3 µM; 370,000 tested, 0.13% active;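 active = inhibition above the mean of compounds falling within the control limits plus 3 SD of them, cut at about 14% in these data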
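Assay system: Human fibrin DD(E) protein | Medium: Tris buffer with calcium and detergent, pH 7.8 | Reagent: 0.1 µM fluorescent Tn7 | Compound dosing: Single point at 8.3 µM | Times: 10 min preincubation, 3 h with tracer, room temperature | Detection: Fluorescence polarization of the labelled Tn7 tracer | Controls: Aha-Tn7 high control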
ADAM10 inh: inhibitors of human ADAM10; AID 720582; 370,000 tested, 0.62% active; O14672; inhibition, % at 7 µM; recombinant ADAM10, EDANS/DABCYL FRET peptide cleavage, 3 h;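 active = inhibition above a per-campaign cutoff equal to the mean of compounds falling between control-based bounds plus 3 SD, cut at about 20% in these data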
ADAM17 inh: inhibits human ADAM17; recombinant ADAM17, EDANS/DABCYL FRET peptide cleavage; inhibition, % at 6.95 µM; 370,000 tested, 0.83% active; AID 720648; P78536;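 active = inhibition above the mean of compounds lying between control limits plus 3 SD, set per campaign, cut at about 8.5% in these data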
Target sequence (P78536 215-824 limits assumed): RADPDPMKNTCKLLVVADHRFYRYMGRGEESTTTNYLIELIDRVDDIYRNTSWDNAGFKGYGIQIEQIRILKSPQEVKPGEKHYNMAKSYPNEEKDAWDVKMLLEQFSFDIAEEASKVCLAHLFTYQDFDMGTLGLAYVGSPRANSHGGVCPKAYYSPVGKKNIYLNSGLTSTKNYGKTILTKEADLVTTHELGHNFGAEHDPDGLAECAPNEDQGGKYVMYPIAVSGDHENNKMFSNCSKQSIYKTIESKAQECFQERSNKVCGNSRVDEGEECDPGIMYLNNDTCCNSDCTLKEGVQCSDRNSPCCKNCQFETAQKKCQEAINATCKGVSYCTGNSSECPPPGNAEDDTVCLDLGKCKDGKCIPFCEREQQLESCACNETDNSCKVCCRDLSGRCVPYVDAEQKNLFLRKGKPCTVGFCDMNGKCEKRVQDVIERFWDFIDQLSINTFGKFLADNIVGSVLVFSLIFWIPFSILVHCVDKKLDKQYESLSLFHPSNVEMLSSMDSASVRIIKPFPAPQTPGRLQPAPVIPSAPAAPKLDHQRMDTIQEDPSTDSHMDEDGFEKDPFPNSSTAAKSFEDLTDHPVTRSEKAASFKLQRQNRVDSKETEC
ADAM10 counter: counter-screen for ADAM17 exosite inhibitors: inhibitors of human ADAM10; AID 743256; recombinant ADAM10, EDANS/DABCYL FRET peptide cleavage, 3 h; shares compounds with ADAM17 inh; inhibition, % at 6.95 µM; 2,900 tested, 47% active;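 active = mean inhibition over the triplicate runs exceeds the activity threshold set in the earlier primary screen, cut at about 20% in these data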
ADAM17 confirm: human ADAM17 inhibition, confirmation; shares compounds with ADAM17 inh; recombinant ADAM17, EDANS/DABCYL QFRET peptide cleavage; inhibition, % at 6.95 µM; 2,900 tested, 65% active; AID 743257;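 active = mean inhibition across replicates above the hit cutoff set in the primary screen, cut at about 8.5% in these data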
Numbers stand for hits. The list is not random: actives were taken first. Their share in the collection is about 2.3%.

What do the screens show for `CC1CCCCN1S(=O)(=O)c1ccc(S(=O)(=O)N(Cc2ccccc2)Cc2ccco2)cc1` (centres undefined)?
PLC-gamma1 inh: inactive; PLCb3 inh: inactive; DDE Tn6 FP inh: inactive; DDE Tn7 FP inh: inactive; ADAM10 inh: inactive; ADAM17 inh: 16.0; ADAM10 counter: 20.1; ADAM17 confirm: 12.0

How did Cc1ccccc1CS(=O)(=O)Cc1ccc(C(=O)Nc2ccccc2C)o1 do in these assays?
PLC-gamma1 inh: inactive; PLCb3 inh: inactive; DDE Tn6 FP inh: inactive; DDE Tn7 FP inh: inactive; ADAM10 inh: inactive; ADAM17 inh: inactive

Results for CC(C)(C)NC(=O)C(c1ccc(O)cc1)N(C(=O)Cn1nnc(-c2ccc(F)cc2)n1)c1ccccc1F (centres undefined) ?
PLC-gamma1 inh: inactive; PLCb3 inh: inactive; DDE Tn6 FP inh: inactive; DDE Tn7 FP inh: inactive; ADAM10 inh: inactive; ADAM17 inh: 9.9; ADAM10 counter: 39; ADAM17 confirm: 18

How did Cc1c[nH]c2cccc(-c3ccc(OCc4ccccc4)cc3)c12 do in these assays?
PLC-gamma1 inh: inactive; PLCb3 inh: inactive; DDE Tn6 FP inh: inactive; DDE Tn7 FP inh: inactive; ADAM10 inh: inactive; ADAM17 inh: inactive

Results for Cc1cc(Oc2ccccc2)nc(SCC(=O)Nc2ccccc2)n1 ?
PLC-gamma1 inh: inactive; PLCb3 inh: inactive; DDE Tn6 FP inh: inactive; DDE Tn7 FP inh: inactive; ADAM10 inh: inactive; ADAM17 inh: inactive

How did COc1ccc([N+](=O)[O-])cc1NS(=O)(=O)c1ccccc1 do in these assays?
PLC-gamma1 inh: inactive; PLCb3 inh: inactive; DDE Tn6 FP inh: inactive; DDE Tn7 FP inh: inactive; ADAM10 inh: inactive; ADAM17 inh: inactive

Results for C[C@H]1CCCC(=O)N[C@@H](c2ccccc2)[C@@H](C)CCCC(=O)N[C@H]1c1ccccc1 ?
PLC-gamma1 inh: inactive; PLCb3 inh: inactive; DDE Tn6 FP inh: inactive; DDE Tn7 FP inh: inactive; ADAM10 inh: inactive; ADAM17 inh: inactive

Results for C=C(C)CNC(=S)NNC(=O)CCn1c2ccc(Cl)cc2c2cc(Cl)ccc21 ?
PLC-gamma1 inh: inactive; PLCb3 inh: inactive; DDE Tn6 FP inh: inactive; DDE Tn7 FP inh: inactive; ADAM10 inh: inactive; ADAM17 inh: 9.7; ADAM10 counter: 37; ADAM17 confirm: 23

What do the screens show for `O=C(CCNS(=O)(=O)c1ccccc1C(F)(F)F)N1CCCCCCC1`?
PLC-gamma1 inh: inactive; PLCb3 inh: inactive; DDE Tn6 FP inh: inactive; DDE Tn7 FP inh: inactive; ADAM10 inh: inactive; ADAM17 inh: inactive

Results for CCOCCCn1c(SC(C(=O)Nc2cc(C)ccc2C)c2ccccc2)nnc1-c1ccc(Cl)cc1 (centres undefined) ?
PLC-gamma1 inh: inactive; PLCb3 inh: inactive; DDE Tn6 FP inh: inactive; DDE Tn7 FP inh: inactive; ADAM10 inh: inactive; ADAM17 inh: 9.9; ADAM10 counter: inactive; ADAM17 confirm: inactive

How did C[C@H](O)[C@@H]1CN2CCc3ccc(-c4ccc5c(c4)OCO5)cc3[C@@H]2C[C@@H]1N(C)C(=O)Nc1ccccc1 do in these assays?
PLC-gamma1 inh: inactive; PLCb3 inh: inactive; DDE Tn6 FP inh: inactive; DDE Tn7 FP inh: inactive; ADAM10 inh: inactive; ADAM17 inh: inactive

What do the screens show for `COC(=O)c1ccc(-n2c(C)cc(C(=O)CSc3ccc(NC(C)=O)cc3)c2C)cc1`?
PLC-gamma1 inh: inactive; PLCb3 inh: inactive; DDE Tn6 FP inh: inactive; DDE Tn7 FP inh: inactive; ADAM10 inh: inactive; ADAM17 inh: 9.0; ADAM10 counter: 21.6; ADAM17 confirm: 16.5

How did CCC(C(=O)Nc1cccc(C(F)(F)F)c1)c1ccccc1 (centres undefined) do in these assays?
PLC-gamma1 inh: inactive; PLCb3 inh: inactive; DDE Tn6 FP inh: inactive; DDE Tn7 FP inh: inactive; ADAM10 inh: inactive; ADAM17 inh: 8.7; ADAM10 counter: 19.9; ADAM17 confirm: 9.4

How did Cc1ccc(CNC(=O)C(=O)NCC2OCCCN2S(=O)(=O)c2cccs2)cc1 (centres undefined) do in these assays?
PLC-gamma1 inh: inactive; PLCb3 inh: inactive; DDE Tn6 FP inh: inactive; DDE Tn7 FP inh: inactive; ADAM10 inh: inactive; ADAM17 inh: 11; ADAM10 counter: inactive; ADAM17 confirm: inactive

What do the screens show for `O=C(NC(=S)NCCc1ccccc1)c1ccccc1F`?
PLC-gamma1 inh: inactive; PLCb3 inh: inactive; DDE Tn6 FP inh: inactive; DDE Tn7 FP inh: inactive; ADAM10 inh: inactive; ADAM17 inh: 10; ADAM10 counter: inactive; ADAM17 confirm: inactive

What do the screens show for `O=C(Nc1nc2ncccn2c1-c1ccc(C(F)(F)F)cc1)c1ccccc1`?
PLC-gamma1 inh: inactive; PLCb3 inh: inactive; DDE Tn6 FP inh: inactive; DDE Tn7 FP inh: inactive; ADAM10 inh: inactive; ADAM17 inh: inactive

How did COc1ccc(-c2noc(C3CCCN(C(=O)Nc4ccc(C)c(F)c4)C3)n2)cc1 (centres undefined) do in these assays?
PLC-gamma1 inh: inactive; PLCb3 inh: inactive; DDE Tn6 FP inh: inactive; DDE Tn7 FP inh: inactive; ADAM10 inh: inactive; ADAM17 inh: 9.8; ADAM10 counter: inactive; ADAM17 confirm: 9.2

What do the screens show for `CC(C)N=c1scc(-c2cccs2)n1/N=C/c1ccc(O)c(O)c1O`?
PLC-gamma1 inh: inactive; PLCb3 inh: inactive; DDE Tn6 FP inh: inactive; DDE Tn7 FP inh: inactive; ADAM10 inh: inactive; ADAM17 inh: 9.3; ADAM10 counter: inactive; ADAM17 confirm: 12

Results for COc1ccccc1-c1csc(C(O)(c2ccccc2)C(F)(F)F)n1 (centres undefined) ?
PLC-gamma1 inh: inactive; PLCb3 inh: inactive; DDE Tn6 FP inh: inactive; DDE Tn7 FP inh: inactive; ADAM10 inh: inactive; ADAM17 inh: 10; ADAM10 counter: 34; ADAM17 confirm: 19

What do the screens show for `c1ccc(Cn2ccc3ccc(-c4ccc5ccn(Cc6cccc(Oc7ccccc7)c6)c5c4)cc32)cc1`?
PLC-gamma1 inh: inactive; PLCb3 inh: inactive; DDE Tn6 FP inh: inactive; DDE Tn7 FP inh: inactive; ADAM10 inh: inactive; ADAM17 inh: inactive

How did C[C@@H]1CN([C@H](C)CO)C(=O)c2cc(NC(=O)Cc3ccccc3)ccc2O[C@H]1CN(C)Cc1ccc(Oc2ccccc2)cc1 do in these assays?
PLC-gamma1 inh: inactive; PLCb3 inh: inactive; DDE Tn6 FP inh: inactive; DDE Tn7 FP inh: inactive; ADAM10 inh: inactive; ADAM17 inh: 9.2; ADAM10 counter: 28; ADAM17 confirm: 19

Results for Cc1cc(S(=O)(=O)NCc2ccccc2)ccc1OCC(=O)Nc1cccc([N+](=O)[O-])c1 ?
PLC-gamma1 inh: inactive; PLCb3 inh: inactive; DDE Tn6 FP inh: inactive; DDE Tn7 FP inh: inactive; ADAM10 inh: inactive; ADAM17 inh: 8.7; ADAM10 counter: 35; ADAM17 confirm: 22
